The text below walks through data of ChEMBL document CHEMBL2069243, “Synthesis and SAR of pyridothiazole substituted pyrimidine derived HCV replication inhibitors” (Bioorg Med Chem Lett, 2012).

A value given as a limit tells only on which side of the number the result lay.

By half-life is commonly meant how long it takes for the measured level to halve. For orientation: CL/F means the apparent clearance, not corrected for the fraction that reaches the circulation. As a reminder, the CC50 is the concentration giving 50% cytotoxicity. The bioavailability is the share of a dose that reaches the circulation, judged against a reference dose that is usually intravenous. The term EC50 denotes the concentration needed to bring the measured effect to its halfway point. As usually defined, the AUC is the area under the concentration-time curve, a measure of exposure. What is called AUC(0-t) is the area under the concentration-time curve up to a stated or last time point.

A short description of data set [1]: Half life in dog at 3 mg/kg, po. It counts as ADME, organism-based, Canis lupus familiaris. Also noted: dose 3 mg/kg, route oral. The following applies: in vivo.
Data set [2] concerns the target Cytochrome P450 3A4 (Homo sapiens, UniProt P08684). Briefly: Inhibition of CYP3A4. It counts as ADME.
Data set [3] is described as follows: Clearance in rat at 10 mg/kg, po. Also noted: dose 10 mg/kg, route oral. Particulars: in vivo. Format: ADME, organism-based.
Data set [4] can be described thus: Cytotoxicity against human hepatoma cells assessed as inhibition of [14C]thymidine incorporation after 3 days by TopCount analysis. It counts as cell-based. Summed up: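 Replicon cells were seeded in scintillating microplates one day before treatment. Compound dilutions in triplicate were added with [methyl-14C]-thymidine (final 0.5 uCi/mL) and incubated 3 days. Incorporated label was counted by scintillation proximity. DNA CC50 is the concentration giving 50% inhibition of thymidine incorporation versus vehicle-treated cells.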

Data set [5] is described as follows: Oral bioavailability in dog at 3 mg/kg. Format: ADME, organism-based, Canis lupus familiaris. Particulars: in vivo.
Data set [6] deals with Cytochrome P450 2C9 (Homo sapiens, UniProt P11712). Briefly: Inhibition of CYP2C9. Format: ADME.
Data set [7] in a line: Cytotoxicity against human hepatoma cells after 3 days by MTS assay. Format: cell-based. The essentials:
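MTS cell proliferation assay on replicon cells handled as in the replicon activity assay (seeded one day before, 0.5% DMSO, 10% FBS, serial dilutions), read 3 days after dosing. CC50 is the concentration giving 50% inhibition relative to vehicle-treated cells.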
On the technique in general: Formazan colour is commonly taken as a measure of viable cells.

Data set [8] can be described thus: Clearance in monkey at 3 mg/kg, po. The following applies: rhesus monkey, in vivo. Also noted: dose 3 mg/kg, route oral. It counts as ADME, organism-based, Macaca mulatta.
Data set [9] is described as follows: Oral bioavailability in monkey at 3 mg/kg. Format: ADME, organism-based, Macaca mulatta. The following applies: rhesus monkey, in vivo.
Data set [10] can be described thus: Oral bioavailability in rat at 10 mg/kg. Format: ADME, organism-based. The following applies: in vivo.
Data set [11] is described as follows: Drug uptake in rat liver at 10 mg/kg, po at 6 hrs. It counts as ADME, organism-based. Also noted: dose 10 mg/kg, route oral. Particulars: read-out: Drug uptake. The essentials: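 Rats were dosed orally at 10 mpk in 0.4% methylcellulose, n=2. Animals were sacrificed at 6 h, and liver was harvested and processed to measure compound concentration (liver C6 h).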

Data set [12] relates to Hepatitis C virus. Briefly: Antiviral activity against Hepatitis C virus 1b con1 infected in human hepatoma cells assessed as decrease in replicon RNA level after 3 days by RT-PCR analysis. It counts as functional, organism-based, Hepacivirus hominis. Particulars: genotype 1b Con1, 72 h. Summed up:
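Con1 genotype 1b replicon cells were seeded at 5000 cells/well one day before treatment. Compound in DMSO was added (final 0.5% DMSO, 10% FBS) as 10 serial twofold dilutions in triplicate. Cells were harvested 3 days after dosing. Replicon RNA was quantified by real-time RT-PCR (Taqman), normalized to GAPDH RNA, and EC50 was calculated.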

Data set [13] in a line: Half life in monkey at 3 mg/kg, po. Format: ADME, organism-based, Macaca mulatta. Also noted: dose 3 mg/kg, route oral. Particulars: rhesus monkey, in vivo.
Data set [14] in a line: Clearance in dog at 3 mg/kg, po. It counts as ADME, organism-based, Canis lupus familiaris. Also noted: dose 3 mg/kg, route oral. The following applies: in vivo.
Data set [15] can be described thus: AUC in monkey at 3 mg/kg, po. It counts as ADME, organism-based, Macaca mulatta. Also noted: dose 3 mg/kg, route oral. Particulars: rhesus monkey, plasma. The essentials: (§1)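 Oral dosing of the HCl salt at 3 mpk; plasma AUC reported in µM.h.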
Data set [16] can be described thus: AUC (0 to 24 hrs) in rat at 10 mg/kg, po. Format: ADME, organism-based. Also noted: time < 24 hr, dose 10 mg/kg, route oral. Particulars: plasma.
Data set [17] is described as follows: Half life in rat at 10 mg/kg, po. Also noted: dose 10 mg/kg, route oral. The following applies: in vivo. It counts as ADME, organism-based.
Data set [18] relates to Hepatitis C virus. Briefly: Antiviral activity against Hepatitis C virus 2a by replicon-based assay. Particulars: genotype 2a. It counts as functional, organism-based, Hepacivirus hominis. A general note: A replicon is a self-replicating genome or part of one, used to study replication in cells.
Data set [19] is described as follows: AUC in dog at 3 mg/kg, po. The following applies: plasma. Also noted: dose 3 mg/kg, route oral. It counts as ADME, organism-based, Canis lupus familiaris. The essentials: as §1
The test system of data set [20] is Hepatitis C virus. Briefly: Antiviral activity against Hepatitis C virus 1a by replicon-based assay. It counts as functional, organism-based, Hepacivirus hominis. Particulars: subtype 1a.
Data set [21] can be described thus: Cytotoxicity against human hepatoma cells assessed as decrease in GADPH RNA level after 3 days by Rt-PCR analysis. It counts as cell-based.
The target of data set [22] is Cytochrome P450 2D6 (Homo sapiens, UniProt P10635). The experiment in a line: Inhibition of CYP2D6. Format: ADME.
The nature of data set [23]: AUC (0 to 6 hrs) in rat at 10 mg/kg, po. Format: ADME, organism-based. Also noted: time < 6 hr, dose 10 mg/kg, route oral. Particulars: plasma. Summed up: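 Rats were dosed orally at 10 mpk in 0.4% methylcellulose, n=2 per compound. Plasma was sampled at 8 time points up to 6 h, and exposure was reported as AUC0-6 h.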

Cytochrome P450 2C9, sequence (P11712 whole entry): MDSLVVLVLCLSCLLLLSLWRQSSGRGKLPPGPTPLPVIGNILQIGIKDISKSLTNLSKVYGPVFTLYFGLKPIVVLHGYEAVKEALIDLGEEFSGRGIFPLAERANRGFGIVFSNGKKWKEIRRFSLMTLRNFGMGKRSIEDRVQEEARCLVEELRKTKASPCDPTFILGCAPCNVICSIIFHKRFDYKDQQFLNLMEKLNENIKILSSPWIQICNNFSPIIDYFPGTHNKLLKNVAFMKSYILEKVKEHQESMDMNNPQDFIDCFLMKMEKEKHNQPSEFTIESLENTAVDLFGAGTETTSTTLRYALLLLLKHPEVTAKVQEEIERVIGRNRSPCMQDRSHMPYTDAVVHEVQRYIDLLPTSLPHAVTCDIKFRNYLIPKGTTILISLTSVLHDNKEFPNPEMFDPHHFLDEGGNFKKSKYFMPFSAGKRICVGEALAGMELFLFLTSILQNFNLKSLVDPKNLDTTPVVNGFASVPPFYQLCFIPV
Cytochrome P450 2D6, sequence (P10635 whole entry): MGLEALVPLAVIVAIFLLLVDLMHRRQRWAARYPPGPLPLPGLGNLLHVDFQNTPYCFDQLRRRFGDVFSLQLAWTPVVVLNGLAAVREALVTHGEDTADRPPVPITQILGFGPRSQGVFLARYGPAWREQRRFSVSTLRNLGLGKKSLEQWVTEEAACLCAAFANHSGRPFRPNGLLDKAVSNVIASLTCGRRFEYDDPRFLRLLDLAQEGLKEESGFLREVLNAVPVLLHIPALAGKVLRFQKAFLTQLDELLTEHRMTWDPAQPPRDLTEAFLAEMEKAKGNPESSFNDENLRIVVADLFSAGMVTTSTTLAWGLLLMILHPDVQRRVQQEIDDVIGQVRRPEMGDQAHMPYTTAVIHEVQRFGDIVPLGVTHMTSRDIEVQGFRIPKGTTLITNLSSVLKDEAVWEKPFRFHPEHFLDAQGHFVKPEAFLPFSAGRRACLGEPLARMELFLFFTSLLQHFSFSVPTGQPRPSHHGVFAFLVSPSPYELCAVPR
Cytochrome P450 3A4, sequence (P08684 whole entry): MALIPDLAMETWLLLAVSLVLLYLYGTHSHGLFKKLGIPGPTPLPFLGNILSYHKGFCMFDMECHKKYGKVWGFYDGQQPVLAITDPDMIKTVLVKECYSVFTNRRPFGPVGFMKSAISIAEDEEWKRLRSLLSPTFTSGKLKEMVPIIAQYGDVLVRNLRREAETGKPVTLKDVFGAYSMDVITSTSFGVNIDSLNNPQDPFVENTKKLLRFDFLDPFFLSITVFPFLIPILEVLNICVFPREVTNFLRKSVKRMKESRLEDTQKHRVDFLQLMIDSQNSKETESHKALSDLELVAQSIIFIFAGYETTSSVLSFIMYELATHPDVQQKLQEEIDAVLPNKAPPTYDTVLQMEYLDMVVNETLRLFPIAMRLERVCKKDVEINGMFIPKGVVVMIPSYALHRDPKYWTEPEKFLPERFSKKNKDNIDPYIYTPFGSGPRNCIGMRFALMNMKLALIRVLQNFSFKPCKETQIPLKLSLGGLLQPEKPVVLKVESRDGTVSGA

On to `Cc1nc(N[C@H](C)c2ccc(OC(F)(F)F)cc2)nc(N[C@@H]2C[C@H](CO)[C@@H](O)[C@H]2O)c1-c1nc2c(C3CC3)nccc2s1.Cl`, for which the half-life in data set [1] is 5.2 h; in data set [13], 4.4 h; in data set [17] it was 5 h. For the same molecule, the INH in [2], in data set [6] and in data set [22] was over 20 µM in each case. Besides, the CL/F worked out at 11 mL/min/kg in data set [3], 7.2 mL/min/kg in data set [8] and 4.2 mL/min/kg in data set [14]. Besides, the CC50 at 72 h was over 25 µM in data set [4], over 25 µM in [7] and 25 µM in [21]. Also, the bioavailability was 32% in [5], 12% in data set [9] and 18% in [10]. In addition, the concentration at 6 h in data set [11] turned out to be 11000 ng/g. Moreover, the EC50 in data set [12] was found to be 0.06 µM; in [18], 0.18 µM; in data set [20], 0.4 µM. Further, the AUC in data set [15] stood at 1.3 µM·h; in [19], 5.1 µM·h. This molecule gave an AUC(0-t) at 24 h in data set [16] of 5.2 µM·h.

As to `Cc1nc(N[C@H](C)c2ccc(OC(F)(F)F)cc2)nc(N[C@@H]2C[C@H](CO)[C@@H](O)[C@H]2O)c1-c1nc2cnccc2s1`, the CC50 at 72 h is 6 µM in [4], over 25 µM in [7] and 25 µM in data set [21]. The concentration at 6 h in data set [11] turned out to be 1800 ng/g. The EC50 in data set [12] is 0.016 µM. The AUC(0-t) at 6 h in [23] was 1.6 µM·h.

For `Cc1nc(N[C@H](C)c2ccc(OC(F)(F)F)cc2)nc(N[C@@H]2C[C@H](CO)[C@@H](O)[C@H]2O)c1-c1nc2c(C)nccc2s1.Cl`, the half-life in data set [1] is 4.2 h; in data set [13] it was 3.3 h; in data set [17] it was 2.5 h. The INH in data set [2], in [6] and in data set [22] was over 20 µM throughout. For the same molecule, the figures for the apparent clearance CL/F in data set [3], in data set [8] and in [14] were 40 mL/min/kg, 20 mL/min/kg and 9.8 mL/min/kg, respectively. For the same molecule, the CC50 at 72 h in data set [4] is over 25 µM; in data set [7] it was over 25 µM; in [21], 25 µM. In addition, the bioavailability in data set [5] was found to be 31%; in data set [9] it was 7%; in [10], 15%. The concentration at 6 h in data set [11] worked out at 2820 ng/g. For the same molecule, the EC50 in [12] came to 0.016 µM; in [18], 0.08 µM; in [20], 0.07 µM. Besides, the AUC in data set [15] is 0.3 µM·h; in data set [19], 2.9 µM·h. In data set [16], the AUC(0-t) at 24 h was determined as 1.1 µM·h.

Take `Cc1nc(N[C@H](C)c2ccccc2OC(F)(F)F)nc(N[C@@H]2C[C@H](CO)[C@@H](O)[C@H]2O)c1-c1nc2cnccc2s1`: the CC50 at 72 h in data set [7] is 23 µM; in data set [21], 24 µM. Also, the concentration at 6 h in [11] was found to be 506 ng/g. The EC50 in data set [12] came out at 0.017 µM. In data set [23], the AUC(0-t) at 6 h was 0.5 µM·h.

Consider `Cc1ccc([C@@H](C)Nc2nc(C)c(-c3nc4cnccc4s3)c(N[C@@H]3C[C@H](CO)[C@@H](O)[C@H]3O)n2)cc1`, for which the CC50 at 72 h is over 25 µM in data set [7] and 25 µM in data set [21]. The concentration at 6 h in data set [11] was determined as 116 ng/g. For the same molecule, the EC50 in data set [12] was 0.114 µM. In data set [23], this molecule had an AUC(0-t) at 6 h of 0.1 µM·h.

`Cc1nc(N[C@H](C)c2ccccc2)nc(N[C@@H]2C[C@H](CO)[C@@H](O)[C@H]2O)c1-c1nc2cnccc2s1`: the CC50 at 72 h is over 25 µM in data set [7] and 25 µM in data set [21]. For the same molecule, the concentration at 6 h in data set [11] stood at 104 ng/g. Moreover, the EC50 in data set [12] stood at 0.007 µM. The AUC(0-t) at 6 h in [23] turned out to be 0.2 µM·h.

Turning to `Cc1nc(N[C@H](C)c2ccc(OC(F)(F)F)cc2)nc(N[C@@H]2C[C@H](CO)[C@@H](O)[C@H]2O)c1-c1nc2c(CC(C)(C)C)nccc2s1`, the values for the half-maximal cytotoxic concentration (CC50) at 72 h in data set [7] and in data set [21] were 13 µM and 10 µM, respectively. Moreover, the concentration at 6 h in data set [11] is 4400 ng/g. In addition, the 50% effective concentration (EC50) in data set [12] came out at 0.026 µM. In addition, the AUC(0-t) at 6 h in [23] is 3.2 µM·h.
